Each structure is given as a SMILES string. ≈ marks a conversion by molar mass, not a printed value.

Results on eleven compounds are retold here after paper PMC3831729 (Indian Journal of Pharmaceutical Sciences, 2013).

One assay relates to Rhodospirillum rubrum. Kind of assay: MIC, two-fold serial dilution. In kind it is cell-based. Conditions: 24 h, read-out: R. ruberum MIC× 10^−3.
Another assay has as its system Vibrio cholerae. Kind of assay: MIC, two-fold serial dilution. In kind it is cell-based. Conditions: 24 h, read-out: V. cholerae MIC× 10^−3.
The subject of another assay is Candida albicans. Put plainly: MIC, two-fold serial dilution. The following applies: read-out: C. albicans MIC× 10^−3. The assay is classed as cell-based. An outline of the steps: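 Fungal MIC determined by two-fold serial dilution, with clotrimazole as reference standard. Growth was scored visually after 72-96 h incubation. MIC was taken as the lowest concentration with no visible growth.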

The test system of the next assay is Bacillus lentus. Put plainly: Zone of inhibition, disk diffusion. In kind it is cell-based. Background: Agar diffusion results depend on both activity and mobility in agar.
Assay [1] relates to M. tuberculosis H37Rv versus NIH 3T3. Put plainly: Selectivity index. Further details: species or system Mycobacterium tuberculosis. Conditions: IC50 NIH 3T3 / MIC M. tuberculosis H37Rv. An outline of the steps: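 SI = IC50/MIC. MIC against M. tuberculosis H37Rv came from broth microdilution microplate alamar blue assay (MABA), with compounds tested at 100-1.56 μg/ml. […] IC50 was derived by nonlinear regression of % inhibition against log10 concentration.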

The test system of a further assay is Coryne bacterium. Kind of assay: Zone of inhibition, disk diffusion. The assay is classed as cell-based.
The subject of another assay is Escherichia coli. Put plainly: Zone of inhibition, disk diffusion. Conditions: E. coli, 100 μg/disk. In kind it is cell-based.
Assay [2] relates to M. tuberculosis H37Rv (MTB). Kind of assay: Microplate alamar blue assay. The assay is classed as cell-based, Mycobacterium tuberculosis. The following applies: MABA, screened at 100-1.56 μg/ml; - indicates no inhibition. On the technique in general: The colour change of resazurin is a common sign of viable cells or microbes.

In general, MIC refers to the lowest concentration that inhibits growth of the organism. Turning to `O=C1NN=C(N=Cc2ccc(O)c(O)c2)C1=NNn1c(-c2ccccc2)nc2ccccc2c1=O` [QSP4, 3-{2-[-3-[-[(3,4-dihydroxyphenyl)methylidene]amino]-5-oxo-4,5-dihydro-1H-pyrazol-4-ylidene] hydrazin-1-yl}-2-phenyl-3,4-dihydroquinazolin-4-one], the MIC in the assay on Rhodospirillum rubrum, in the assay on Vibrio cholerae and in the assay on Candida albicans was 26.7 µM (≈ 12.5 µg/mL) throughout.

Turning to `CC(=O)NCN1N=C(C)C(=NNn2c(-c3ccccc3)nc3ccccc3c2=O)C1=O` [QP9, N-{[-3-methyl-5-oxo-4-[2-(4-oxo-2-phenyl-3,4-dihydroquinazolin-3-yl)hydrazin-1-ylidene]-4,5-dihydro-1H-pyrazol-1-yl]methyl}acetamide], the “B. lentus % of I” value with Bacillus lentus was 95%. For the same compound, the “Selective Index (SI) (SI=IC50/MIC)” value in assay [1] is listed as 18.16.

Take `O=C1NN=C(N=Cc2ccccc2O)C1=NNn1c(-c2ccccc2)nc2ccccc2c1=O` [QSP2, 3-{2-[-3-[-[(2-hydroxyphenyl)methylidene]amino]-5-oxo-4,5-dihydro-1H-pyrazol-4-ylidene]hydrazin-1-yl}-2-phenyl-3,4-dihydroquinazolin-4-one]: the “Selective Index (SI) (SI=IC50/MIC)” value in assay [1] was 16.32.

`O=C1NN=C(N=Cc2ccc(O)cc2O)C1=NNn1c(-c2ccccc2)nc2ccccc2c1=O` [QSP3, 3-{2-[-3-[-[(2,4-dihydroxyphenyl)methylidene]amino]-5-oxo-4,5-dihydro-1H-pyrazol-4-ylidene] hydrazin-1-yl}-2-phenyl-3,4-dihydroquinazolin-4-one]: the “Selective Index (SI) (SI=IC50/MIC)” value in assay [1] is recorded as 08.35.

For `CC1=NN(CNc2ccc(O)cc2)C(=O)C1=NNn1c(-c2ccccc2)nc2ccccc2c1=O` [QP3, 3-{2-[-1-{[(4-hydroxyphenyl)amino]methyl}-3-methyl-5-oxo-4,5-dihydro-1H-pyrazol-4-ylidene] hydrazin-1-yl}-2-phenyl-3,4-dihydroquinazolin-4-one], in assay [1], the “Selective Index (SI) (SI=IC50/MIC)” value is 01.16.

Turning to `CC1=NN(CNc2ccc(C(=O)O)cc2)C(=O)C1=NNn1c(-c2ccccc2)nc2ccccc2c1=O` [QP6, 4-({[-3-methyl-5-oxo-4-[2-(4-oxo-2-phenyl-3,4-dihydroquinazolin-3-yl)hydrazin-1-ylidene]-4,5-dihydro-1H-pyrazol-1-yl]methyl}amino)benzoic acid], the “C. bacterium % of I” value with Coryne bacterium is given as 90%. The “antibacterial activity relative to standard drug ciprofloxacin” value in the assay on Escherichia coli is 1.5 times.

In the case of `O=C1NN=C(N=Cc2ccccc2)C1=NNn1c(-c2ccccc2)nc2ccccc2c1=O` [QSP1, 3-{2-[-5-oxo-3-[-(phenylmethylidene)amino]-4,5-dihydro-1H-pyrazol-4-ylidene]hydrazin-1-yl}-2-phenyl-3,4-dihydroquinazolin-4-one], the “Selective Index (SI) (SI=IC50/MIC)” value in assay [1] is on record as 10.92.

Regarding `CC[C@@H](CO)NCCN[C@@H](CC)CO` [Ethambutol, ethambutol], the “TB Activity MIC×10^-3 (MTB37RV)” value in assay [2] was 07.60 ×10^-3 μM/ml.

With `O=C(O)c1cn(C2CC2)c2cc(N3CCNCC3)c(F)cc2c1=O` [CFN, ciprofloxacin], the “TB Activity MIC×10^-3 (MTB37RV)” value in assay [2] is recorded as 09.40 ×10^-3 μM/ml.

As for `CC1=NN(CNC(=O)c2ccccc2)C(=O)C1=NNn1c(-c2ccccc2)nc2ccccc2c1=O` [QP11, N-{[-3-methyl-5-oxo-4-[2-(4-oxo-2-phenyl-3,4-dihydroquinazolin-3-yl)hydrazin-1-ylidene]-4,5-dihydro-1H-pyrazol-1-yl]methyl}benzamide], the “B. lentus % of I” value in the assay with Bacillus lentus was determined as 95%. The “TB Activity MIC×10^-3 (MTB37RV)” value in assay [2] was 06.49 ×10^-3 μM/ml.

In the case of `CC1=NN(CNc2ccc(Cl)cc2)C(=O)C1=NNn1c(-c2ccccc2)nc2ccccc2c1=O` [QP4, 3-{2-[-1-{[(4-chlorophenyl)amino]methyl}-3-methyl-5-oxo-4,5-dihydro-1H-pyrazol-4-ylidene] hydrazin-1-yl}-2-phenyl-3,4-dihydroquinazolin-4-one], the “C. bacterium % of I” value with Coryne bacterium is recorded as 90%.
